How the values were obtained:
[1] = test system: SF-539; test: Growth inhibition of human SF539 cells after 48 hrs by sulforhodamine B assay; type: functional; details: SF-539, 48 h
How it was run: (§1)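 NCI 60-cell-line panel. Cells were grown in medium with 5% fetal calf serum and 2 mM L-glutamine, then preincubated 24 h in plates. Compounds were added from DMSO at five 10-fold concentrations from 100 to 0.01 µM and left on cells continuously for 48 h. Cell growth was read by sulforhodamine B protein stain. GI50 is the concentration that halves net protein increase relative to control cells.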

[2] = test system: M14; test: Growth inhibition of human M14 cells after 48 hrs by sulforhodamine B assay; type: functional; details: M14, 48 h
How it was run: (§2)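 NCI 60-cell-line panel grown in RPMI-type medium with 5% fetal calf serum and 2 mM L-glutamine. Cells preincubated 24 h, then exposed continuously for 48 h to compound in DMSO at 10^-4 to 10^-8 M (five 10-fold levels). Growth read by SRB protein stain. GI50 is the concentration giving a 50% reduction in net protein increase relative to control cells.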

[3] = test system: TK-10; test: Growth inhibition of human TK10 cells assessed as cell growth at 10 uM after 48 hrs by sulforhodamine B assay; type: functional; details: TK-10, 48 h, read-out: Activity
How it was run: (§3)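 Single-dose NCI screen. Tumor lines were cultured in medium with 5% fetal calf serum and 2 mM L-glutamine, preincubated 24 h, then given compound in DMSO. After 48 h continuous exposure, cell growth was estimated by sulforhodamine B protein assay.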

[4] = test system: OVCAR-3; test: Growth inhibition of human OVCAR3 cells after 48 hrs by sulforhodamine B assay; type: functional; details: OVCAR-3, 48 h; how it was run: as §1
[5] = test system: OVCAR-5; test: Growth inhibition of human OVCAR5 cells assessed as cell growth at 10 uM after 48 hrs by sulforhodamine B assay; type: functional; details: OVCAR-5, 48 h, read-out: Activity
[6] = test system: CCRF-CEM; test: Growth inhibition of human CCRF-CEM cells after 48 hrs by sulforhodamine B assay; type: functional, cell-based; how it was run: as §2
[7] = test system: SNB-75; test: Growth inhibition of human SNB75 cells assessed as cell growth at 10 uM after 48 hrs by sulforhodamine B assay; type: functional; details: SNB-75, 48 h, read-out: Activity
[8] = Growth inhibition of human EKVX cells assessed as cell growth at 10 uM after 48 hrs by sulforhodamine B assay; type: functional; details: read-out: Activity
[9] = test system: SW-620; test: Growth inhibition of human SW620 cells assessed as cell growth at 10 uM after 48 hrs by sulforhodamine B assay; type: functional; details: SW-620, 48 h, read-out: Activity; how it was run: as §3
[10] = test system: OVCAR-4; test: Growth inhibition of human OVCAR4 cells after 48 hrs by sulforhodamine B assay; type: functional; details: OVCAR-4, 48 h; how it was run: as §1
[11] = test system: K562; test: Growth inhibition of human K562 cells after 48 hrs by sulforhodamine B assay; type: functional; details: K562, 48 h; how it was run: as §2
[12] = test system: RXF 393; test: Growth inhibition of human RXF393 cells after 48 hrs by sulforhodamine B assay; type: functional; details: RXF 393, 48 h; how it was run: as §1
[13] = test system: HL-60(TB); test: Growth inhibition of human HL-60(TB) cells after 48 hrs by sulforhodamine B assay; type: functional; details: HL-60, 48 h
How it was run: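 Part of the NCI 60-cell-line panel. Cells were grown in 1640 medium with 5% fetal calf serum and 2 mM L-glutamine, then preincubated 24 h before compound was added. Compounds in DMSO were tested at five concentrations (100, 10, 1, 0.1, 0.01 µM) with 48 h continuous exposure. Read-out was SRB protein staining; GI50 is the concentration halving the net protein increase versus control.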

[14] = test system: HOP-92; test: Growth inhibition of human HOP92 cells after 48 hrs by sulforhodamine B assay; type: functional; details: HOP-92, 48 h; how it was run: as §2
[15] = test system: SK-MEL-5; test: Growth inhibition of human SK-MEL-5 cells after 48 hrs by sulforhodamine B assay; type: functional; details: SK-MEL-5, 48 h; how it was run: as §1
[16] = test system: UO-31; test: Growth inhibition of human UO31 cells assessed as cell growth at 10 uM after 48 hrs by sulforhodamine B assay; type: functional; details: UO-31, 48 h, read-out: Activity; how it was run: as §3
[17] = test system: NCI-H460; test: Growth inhibition of human NCI-H460 cells assessed as cell growth at 10 uM after 48 hrs by sulforhodamine B assay; type: functional; details: NCI-H460, 48 h, read-out: Activity
[18] = test system: T47D; test: Growth inhibition of human T47D cells after 48 hrs by sulforhodamine B assay; type: functional
How it was run: (§4)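 NCI 60-line panel. Cells were grown in medium with 5% fetal calf serum and 2 mM L-glutamine and preincubated 24 h in plates. Compound in DMSO was added at 10^-4 to 10^-8 M (five 10-fold levels), with continuous exposure for 48 h. Growth was read by SRB protein staining. GI50 is the concentration giving 50% reduction in net protein increase versus control cells.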

[19] = test system: UO-31; test: Growth inhibition of human UO31 cells after 48 hrs by sulforhodamine B assay; type: functional; details: UO-31, 48 h; how it was run: as §4
[20] = test system: NCI-H23; test: Growth inhibition of human NCI-H23 cells assessed as cell growth at 10 uM after 48 hrs by sulforhodamine B assay; type: functional; details: NCI-H23, 48 h, read-out: Activity
[21] = test system: UACC-62; test: Growth inhibition of human UACC62 cells after 48 hrs by sulforhodamine B assay; type: functional; details: UACC-62, 48 h; how it was run: as §4
[22] = test system: DU-145; test: Growth inhibition of human DU145 cells assessed as cell growth at 10 uM after 48 hrs by sulforhodamine B assay; type: functional; details: DU-145, 48 h, read-out: Activity
[23] = test system: OVCAR-8; test: Growth inhibition of human OVCAR8 cells after 48 hrs by sulforhodamine B assay; type: functional; details: OVCAR-8, 48 h; how it was run: as §1
[24] = test system: SK-MEL-28; test: Growth inhibition of human SK-MEL-28 cells assessed as cell growth at 10 uM after 48 hrs by sulforhodamine B assay; type: functional; details: SK-MEL-28, 48 h, read-out: Activity
[25] = test system: MDA-MB-468; test: Growth inhibition of human MDA-MB-468 cells assessed as cell growth at 10 uM after 48 hrs by sulforhodamine B assay; type: functional; details: MDA-MB-468, 48 h, read-out: Activity
[26] = test system: HCT-15; test: Growth inhibition of human HCT15 cells assessed as cell growth at 10 uM after 48 hrs by sulforhodamine B assay; type: functional; details: HCT-15, 48 h, read-out: Activity
[27] = test system: SNB-19; test: Growth inhibition of human SNB19 cells assessed as cell growth at 10 uM after 48 hrs by sulforhodamine B assay; type: functional; details: SNB-19, 48 h, read-out: Activity
[28] = read-out: LC50 (the source's name)

## CCc1ccc(C2=NN(c3ccc(S(C)(=O)=O)cc3)C(=O)CC2)cc1
[1]
  GI50: 2.35 µM
  TGI: 18.9 µM
[1]; [28]
  CC50: > 100 µM
[2]
  GI50: 0.63 µM
  TGI: > 100 µM
[2]; [28]
  CC50: > 100 µM
[3]
  growth at 10 µM: 71.1%
[4]
  GI50: 0.93 µM
  LC50 (lethal concentration, 50% net cell kill): > 100 µM
[5]
  growth at 10 µM: 48.7%
[6]
  GI50: 2.31 µM
  TGI: > 100 µM
[6]; [28]
  CC50: > 100 µM
[7]
  growth at 10 µM: 16.7%
[8]
  growth at 10 µM: 60.4%
[9]
  growth at 10 µM: 12.4%
[10]
  GI50: 0.01 µM
  LC50: > 100 µM
  TGI: > 100 µM
[11]
  GI50: 0.42 µM
  TGI: > 100 µM
[11]; [28]
  CC50: > 100 µM
[12]
  GI50: 2.04 µM
  LC50 (50% lethal concentration): > 100 µM
  TGI: 19.8 µM
[13]
  GI50: 1.2 µM
  TGI: 6.35 µM
[13]; [28]
  CC50: > 100 µM
[14]
  GI50: 1.58 µM
  TGI: 9.88 µM
[14]; [28]
  CC50: > 100 µM
[15]
  GI50: 1.48 µM
  LC50: 35.7 µM
  TGI: 11.2 µM
[16]
  growth at 10 µM: 33.3%
[17]
  growth at 10 µM: 10.6%
[18]
  GI50: 4.4 µM
  LC50: > 100 µM
  TGI: 93.3 µM
[19]
  GI50: 5.23 µM
  LC50 (concentration killing 50% of cells): > 100 µM
  TGI: > 100 µM
[20]
  growth at 10 µM: -4.83%
[21]
  GI50: 0.78 µM
  LC50 (50% net cell kill concentration): > 100 µM
  TGI: > 100 µM
[22]
  growth at 10 µM: 21.4%
[23]
  GI50: 3.25 µM
  LC50: > 100 µM
  TGI: > 100 µM
[24]
  growth at 10 µM: 50.7%
[25]
  growth at 10 µM: 50.7%
[26]
  growth at 10 µM: 22.1%
[27]
  growth at 10 µM: 51.5%

## O=c1[nH]cc(F)c(=O)[nH]1 [FLUOROURACIL]
[1]
  GI50: 0.06 µM
[2]
  GI50: 0.98 µM
[4]
  GI50: 0.01 µM
[6]
  GI50: 9.79 µM
[10]
  GI50: 4.43 µM
[11]
  GI50: 3.58 µM
[12]
  GI50: 2.61 µM
[13]
  GI50: 2.3 µM
[14]
  GI50: 77.9 µM
[15]
  GI50: 0.46 µM
[18]
  GI50: 8.12 µM
[19]
  GI50: 1.42 µM
[21]
  GI50: 0.52 µM
[23]
  GI50: 1.74 µM
